For 44 compounds, Ratio and IC50 results are on record in ChEMBL document CHEMBL2417539, “1-substituted (Dibenzo[b,d]thiophen-4-yl)-2-morpholino-4H-chromen-4-ones endowed with dual DNA-PK/PI3-K inhibitory activity” (J Med Chem, 2013).

Assay [1] relates to HeLa. The assay is described as follows: Antiproliferative activity against human HeLa cells assessed as cell survival ratio at 0.1 uM treated 1 hr before 2Gy ionizing radiation measured after 6 to 8 days by DMR clonogenic assay. It counts as functional. In short, it runs like this: (§1)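 HeLa cells seeded in 6-well dishes, incubated overnight at 37 °C/5% CO2, pre-treated 1 h with vehicle or inhibitor (0.1 or 0.5 μM), then given 2 Gy X-ray IR and held overnight. Medium then replaced without compound and culture continued 6-8 days. Colonies Giemsa-stained and counted automatically. DMR = % survival (vehicle, 2 Gy) / % survival (compound, 2 Gy).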

Assay [2] deals with HeLa. Description: Antiproliferative activity against human HeLa cells assessed as cell survival ratio at 0.5 uM treated 1 hr before 2Gy ionizing radiation measured after 6 to 8 days by DMR clonogenic assay. It counts as functional. In short, it runs like this: as §1
Assay [3] addresses DNA-dependent protein kinase catalytic subunit (Homo sapiens, UniProt P78527). Description: Inhibition of human DNA-PK using GST-tagged p53N66 as substrate after 1 hr by ELISA-based chemiluminiscence assay. A general note: In an ELISA, binding on a coated surface is turned into a signal by an enzyme label.

A word on the IC50: it is the concentration that inhibits the measured activity by half. Read a high IC50 as lower potency.

Sequence of DNA-dependent protein kinase catalytic subunit (P78527 whole entry): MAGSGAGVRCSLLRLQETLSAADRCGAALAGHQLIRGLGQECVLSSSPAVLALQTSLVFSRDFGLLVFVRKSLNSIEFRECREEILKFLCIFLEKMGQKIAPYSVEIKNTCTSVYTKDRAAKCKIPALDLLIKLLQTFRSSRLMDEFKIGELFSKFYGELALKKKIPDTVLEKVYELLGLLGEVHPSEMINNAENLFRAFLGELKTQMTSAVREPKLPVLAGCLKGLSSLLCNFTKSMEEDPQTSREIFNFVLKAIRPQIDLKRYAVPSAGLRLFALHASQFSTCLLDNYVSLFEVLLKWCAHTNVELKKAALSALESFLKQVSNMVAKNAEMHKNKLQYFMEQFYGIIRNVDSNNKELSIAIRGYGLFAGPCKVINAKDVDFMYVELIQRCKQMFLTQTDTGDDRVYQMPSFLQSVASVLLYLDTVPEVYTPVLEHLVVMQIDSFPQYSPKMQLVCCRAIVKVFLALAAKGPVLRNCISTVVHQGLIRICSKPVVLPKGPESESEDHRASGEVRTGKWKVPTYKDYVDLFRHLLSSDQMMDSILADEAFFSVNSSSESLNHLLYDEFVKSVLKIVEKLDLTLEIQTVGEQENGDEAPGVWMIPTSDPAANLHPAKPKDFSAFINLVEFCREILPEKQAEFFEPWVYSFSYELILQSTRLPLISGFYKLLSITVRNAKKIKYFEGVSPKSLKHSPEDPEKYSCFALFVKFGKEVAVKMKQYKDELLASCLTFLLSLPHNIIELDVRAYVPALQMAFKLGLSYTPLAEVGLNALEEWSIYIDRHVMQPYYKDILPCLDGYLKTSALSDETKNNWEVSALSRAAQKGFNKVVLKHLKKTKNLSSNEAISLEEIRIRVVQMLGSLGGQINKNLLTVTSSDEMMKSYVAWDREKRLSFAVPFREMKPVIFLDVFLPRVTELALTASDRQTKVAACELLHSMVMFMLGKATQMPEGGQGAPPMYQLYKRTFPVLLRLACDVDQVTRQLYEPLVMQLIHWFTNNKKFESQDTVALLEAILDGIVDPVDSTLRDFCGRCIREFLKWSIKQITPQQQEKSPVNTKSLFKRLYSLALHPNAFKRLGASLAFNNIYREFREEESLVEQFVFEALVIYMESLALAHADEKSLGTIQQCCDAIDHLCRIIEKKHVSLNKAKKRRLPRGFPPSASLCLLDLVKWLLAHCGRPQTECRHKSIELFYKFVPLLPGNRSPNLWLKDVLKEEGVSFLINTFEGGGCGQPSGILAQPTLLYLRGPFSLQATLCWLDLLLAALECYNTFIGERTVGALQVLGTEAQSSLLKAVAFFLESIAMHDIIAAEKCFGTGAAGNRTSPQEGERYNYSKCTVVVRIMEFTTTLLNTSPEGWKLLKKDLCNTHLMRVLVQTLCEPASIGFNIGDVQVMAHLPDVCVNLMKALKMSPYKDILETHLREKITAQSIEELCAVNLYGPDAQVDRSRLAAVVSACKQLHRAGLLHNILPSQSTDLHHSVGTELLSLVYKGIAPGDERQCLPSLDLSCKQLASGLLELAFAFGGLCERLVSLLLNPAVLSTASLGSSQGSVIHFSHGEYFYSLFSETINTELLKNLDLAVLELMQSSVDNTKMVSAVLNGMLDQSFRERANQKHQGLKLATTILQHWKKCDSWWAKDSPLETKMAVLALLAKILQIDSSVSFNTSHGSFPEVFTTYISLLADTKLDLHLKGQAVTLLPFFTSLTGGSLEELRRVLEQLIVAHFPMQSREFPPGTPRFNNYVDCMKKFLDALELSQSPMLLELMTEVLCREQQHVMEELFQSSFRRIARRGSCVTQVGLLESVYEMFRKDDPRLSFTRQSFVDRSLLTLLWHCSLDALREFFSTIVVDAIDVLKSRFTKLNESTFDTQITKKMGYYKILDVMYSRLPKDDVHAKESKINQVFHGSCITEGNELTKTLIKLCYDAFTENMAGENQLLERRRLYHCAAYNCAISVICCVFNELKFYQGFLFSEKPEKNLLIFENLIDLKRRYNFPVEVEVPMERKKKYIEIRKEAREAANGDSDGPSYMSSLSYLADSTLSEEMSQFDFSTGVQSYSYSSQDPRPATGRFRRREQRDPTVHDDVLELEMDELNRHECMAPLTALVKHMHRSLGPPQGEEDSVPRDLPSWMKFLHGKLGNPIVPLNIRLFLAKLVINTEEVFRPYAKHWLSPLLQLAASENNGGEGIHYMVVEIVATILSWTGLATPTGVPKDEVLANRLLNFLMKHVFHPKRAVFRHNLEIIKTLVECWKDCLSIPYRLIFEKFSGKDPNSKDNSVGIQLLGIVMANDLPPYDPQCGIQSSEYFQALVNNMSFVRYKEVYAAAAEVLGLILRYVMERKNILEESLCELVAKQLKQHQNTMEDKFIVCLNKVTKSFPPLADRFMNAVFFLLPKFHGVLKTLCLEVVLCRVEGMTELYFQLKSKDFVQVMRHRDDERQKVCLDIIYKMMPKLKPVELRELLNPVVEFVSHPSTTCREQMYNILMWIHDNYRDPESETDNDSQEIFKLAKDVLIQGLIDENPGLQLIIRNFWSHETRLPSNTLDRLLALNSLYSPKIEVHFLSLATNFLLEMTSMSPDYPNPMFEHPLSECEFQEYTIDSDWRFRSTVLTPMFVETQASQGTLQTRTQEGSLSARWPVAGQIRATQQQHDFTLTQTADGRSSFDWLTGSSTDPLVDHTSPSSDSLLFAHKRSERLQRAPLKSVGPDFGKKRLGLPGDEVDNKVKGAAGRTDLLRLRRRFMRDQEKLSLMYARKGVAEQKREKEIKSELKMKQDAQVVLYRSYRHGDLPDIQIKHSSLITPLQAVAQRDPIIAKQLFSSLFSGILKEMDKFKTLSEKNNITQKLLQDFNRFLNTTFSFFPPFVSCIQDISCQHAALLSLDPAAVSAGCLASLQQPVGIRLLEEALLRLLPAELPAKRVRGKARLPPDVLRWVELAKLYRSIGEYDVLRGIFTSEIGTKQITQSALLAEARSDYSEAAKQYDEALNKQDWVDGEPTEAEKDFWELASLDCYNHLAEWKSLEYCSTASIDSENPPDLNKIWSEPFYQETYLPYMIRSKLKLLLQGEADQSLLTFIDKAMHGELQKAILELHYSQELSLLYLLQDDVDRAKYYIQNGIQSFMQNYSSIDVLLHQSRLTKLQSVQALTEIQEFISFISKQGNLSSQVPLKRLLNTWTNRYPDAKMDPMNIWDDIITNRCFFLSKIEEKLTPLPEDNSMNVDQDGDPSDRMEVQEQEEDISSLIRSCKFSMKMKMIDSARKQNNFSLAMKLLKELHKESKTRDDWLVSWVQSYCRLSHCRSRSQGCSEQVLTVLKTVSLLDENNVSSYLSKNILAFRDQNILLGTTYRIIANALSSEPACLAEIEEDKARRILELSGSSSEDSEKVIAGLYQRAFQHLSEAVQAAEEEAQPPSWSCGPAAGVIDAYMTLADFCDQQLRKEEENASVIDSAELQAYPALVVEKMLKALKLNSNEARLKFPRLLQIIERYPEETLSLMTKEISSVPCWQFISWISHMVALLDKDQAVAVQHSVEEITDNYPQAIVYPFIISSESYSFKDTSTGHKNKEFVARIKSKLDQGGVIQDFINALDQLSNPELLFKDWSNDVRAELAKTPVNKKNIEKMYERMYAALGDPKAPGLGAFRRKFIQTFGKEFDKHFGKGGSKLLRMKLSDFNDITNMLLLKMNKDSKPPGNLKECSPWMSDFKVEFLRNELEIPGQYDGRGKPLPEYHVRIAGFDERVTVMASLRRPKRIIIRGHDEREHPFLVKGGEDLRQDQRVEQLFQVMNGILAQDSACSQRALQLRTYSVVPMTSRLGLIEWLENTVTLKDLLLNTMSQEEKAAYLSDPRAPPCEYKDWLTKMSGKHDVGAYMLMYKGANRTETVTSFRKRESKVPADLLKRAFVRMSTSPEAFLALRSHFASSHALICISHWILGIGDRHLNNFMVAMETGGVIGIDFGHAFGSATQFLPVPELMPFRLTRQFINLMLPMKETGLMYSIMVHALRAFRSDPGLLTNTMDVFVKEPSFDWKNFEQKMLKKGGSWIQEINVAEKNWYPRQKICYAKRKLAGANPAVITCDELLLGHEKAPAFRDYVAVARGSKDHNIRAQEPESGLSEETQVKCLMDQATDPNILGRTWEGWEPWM

As for `COC(=O)[C@H](CO)NCCOc1ccc(-c2cccc3c(=O)cc(N4CCOCC4)oc23)c2sc3ccccc3c12`, the Ratio in the assay on HeLa [1] is reported as 2.9; in the assay with HeLa [2], 10.5. The same compound had an IC50 in assay [3] of 2 nM.

For `O=C(CCN1CCN(CCOCCO)CC1)Nc1ccc(-c2cccc3c(=O)cc(N4CCOCC4)oc23)c2sc3ccccc3c12`, the values for the Ratio with HeLa [1] and with HeLa [2] were 1.1 and 1, respectively. In assay [3], this compound came in with an IC50 of 29 nM.

Consider `O=C(CCNCCN1CCCCC1)Nc1ccc(-c2cccc3c(=O)cc(N4CCOCC4)oc23)c2sc3ccccc3c12`, for which the figures for the Ratio in the assay with HeLa [1] and with HeLa [2] were 1 and 3.3, respectively. Moreover, the IC50 in assay [3] was determined as 33 nM.

For the compound `O=C(CN1CCN(CCOCCO)CC1)Nc1ccc(-c2cccc3c(=O)cc(N4CCOCC4)oc23)c2sc3ccccc3c12`, the Ratio with HeLa [1] is given as 1.6; in the assay on HeLa [2] it was 3.2. The same compound gave an IC50 in assay [3] of 6 nM.

With `COCCNCC(=O)Nc1ccc(-c2cccc3c(=O)cc(N4CCOCC4)oc23)c2sc3ccccc3c12`, the results for the Ratio in the assay with HeLa [1] and in the assay with HeLa [2] were 1.2 and 5.9, respectively. In assay [3], this compound had an IC50 of 7 nM.

On to `O=C(CNCCCN1CCOCC1)Nc1ccc(-c2cccc3c(=O)cc(N4CCOCC4)oc23)c2sc3ccccc3c12`, for which the Ratio amounted to 2 in the assay on HeLa [1] and 7.4 in the assay with HeLa [2]. For the same compound, the concentration for half-maximal inhibition (IC50) in assay [3] is 13 nM.

`CN(C)CCOc1ccc(-c2cccc3c(=O)cc(N4CCOCC4)oc23)c2sc3ccccc3c12`: the Ratio amounted to 1.8 in the assay with HeLa [1] and 3.3 with HeLa [2]. This compound also yielded an IC50 in assay [3] of 8 nM.

Turning to `O=C(CCNCCN1CCOCC1)Nc1ccc(-c2cccc3c(=O)cc(N4CCOCC4)oc23)c2sc3ccccc3c12`, the Ratio with HeLa [1] is on record as 1.3; in the assay with HeLa [2], 1.9. The compound also returned an IC50 in assay [3] of 6 nM.

For `CCN(CCC(=O)Nc1ccc(-c2cccc3c(=O)cc(N4CCOCC4)oc23)c2sc3ccccc3c12)Cc1ccncc1`, the Ratio was determined as 1 in the assay with HeLa [1] and 1.6 in the assay on HeLa [2]. In assay [3], this compound returned an IC50 of 31 nM.

As for `O=C(CCNCCCN1CCOCC1)Nc1ccc(-c2cccc3c(=O)cc(N4CCOCC4)oc23)c2sc3ccccc3c12`, the figures for the Ratio in the assay on HeLa [1] and with HeLa [2] were 0.9 and 1.4, respectively. The compound also had an IC50 in assay [3] of 9 nM.

On to `CC(C)N1CCN(CCOc2ccc(-c3cccc4c(=O)cc(N5CCOCC5)oc34)c3sc4ccccc4c23)CC1`, for which the Ratio in the assay with HeLa [1] turned out to be 1.6; with HeLa [2], 6.3. This compound registered an IC50 in assay [3] of 3 nM.

Regarding `CN(CCOc1ccc(-c2cccc3c(=O)cc(N4CCOCC4)oc23)c2sc3ccccc3c12)CC(N)=O`, the Ratio with HeLa [1] stood at 1.4; with HeLa [2], 7.7. Half-maximal inhibition in assay [3] (IC50) required 3 nM.

Turning to `O=C(CN1CCCN(CCO)CC1)Nc1ccc(-c2cccc3c(=O)cc(N4CCOCC4)oc23)c2sc3ccccc3c12`, the Ratio in the assay on HeLa [1] is 1.2; with HeLa [2], 3.3. The compound further returned an IC50 in assay [3] of 30 nM.

For `COc1ccc(CNCCC(=O)Nc2ccc(-c3cccc4c(=O)cc(N5CCOCC5)oc34)c3sc4ccccc4c23)cc1`, the Ratio in the assay with HeLa [1] was determined as 1.7; in the assay on HeLa [2] it was 7.2. This compound gave an IC50 in assay [3] of 9 nM.

`CN(C)CCN(C)CCC(=O)Nc1ccc(-c2cccc3c(=O)cc(N4CCOCC4)oc23)c2sc3ccccc3c12`: the Ratio in the assay with HeLa [1] is reported as 1.2; in the assay on HeLa [2] it was 5.1. In addition, in assay [3], the IC50 was 78 nM.

Consider `COCCN1CCN(CCC(=O)Nc2ccc(-c3cccc4c(=O)cc(N5CCOCC5)oc34)c3sc4ccccc4c23)CC1`, for which the values for the Ratio with HeLa [1] and in the assay with HeLa [2] were 1.3 and 3.5, respectively. Further, the IC50 in assay [3] stood at 19 nM.

Take `NCCC(=O)Nc1ccc(-c2cccc3c(=O)cc(N4CCOCC4)oc23)c2sc3ccccc3c12`: the Ratio was determined as 1.1 in the assay with HeLa [1] and 1.4 in the assay with HeLa [2]. 8 nM corresponded to half-maximal inhibition in assay [3] (IC50).

For `C[C@@H]1CN(CC(=O)Nc2ccc(-c3cccc4c(=O)cc(N5CCOCC5)oc34)c3sc4ccccc4c23)C[C@H](C)O1`, the Ratio in the assay with HeLa [1] turned out to be 1.3; in the assay with HeLa [2], 8.2. The compound also gave an IC50 in assay [3] of 4 nM.

`O=C(CN1CCCCC1)Nc1ccc(-c2cccc3c(=O)cc(N4CCOCC4)oc23)c2sc3ccccc3c12`: the results for the Ratio in the assay on HeLa [1] and in the assay with HeLa [2] were 1.2 and 10.4, respectively. In assay [3], this compound yielded an IC50 of 21 nM.

For the compound `CC(C)N1CCN(CC(=O)Nc2ccc(-c3cccc4c(=O)cc(N5CCOCC5)oc34)c3sc4ccccc4c23)CC1`, the figures for the Ratio with HeLa [1] and in the assay with HeLa [2] were 1.7 and 12.9, respectively. Half-maximal inhibition in assay [3] (IC50) required 9 nM.

`COCCN1CCN(CC(=O)Nc2ccc(-c3cccc4c(=O)cc(N5CCOCC5)oc34)c3sc4ccccc4c23)CC1`: the Ratio in the assay with HeLa [1] turned out to be 2.2; with HeLa [2], 7.7. The compound also had an IC50 in assay [3] of 6 nM.

Consider `NCC(=O)Nc1ccc(-c2cccc3c(=O)cc(N4CCOCC4)oc23)c2sc3ccccc3c12`, for which the figures for the Ratio with HeLa [1] and in the assay on HeLa [2] were 2.5 and 9, respectively. Besides, in assay [3], the IC50 worked out at 12 nM.

For `C[C@@H]1CN(C(=O)COc2ccc(-c3cccc4c(=O)cc(N5CCOCC5)oc34)c3sc4ccccc4c23)C[C@H](C)O1`, the figures for the Ratio in the assay on HeLa [1] and in the assay with HeLa [2] were 0.9 and 1, respectively. In assay [3], this compound registered an IC50 of 61 nM.

Regarding `COCCNCCC(=O)Nc1ccc(-c2cccc3c(=O)cc(N4CCOCC4)oc23)c2sc3ccccc3c12`, the values for the Ratio in the assay with HeLa [1] and in the assay with HeLa [2] were 2.3 and 5.9, respectively. This compound also displayed an IC50 in assay [3] of 8 nM.

As to `COC(=O)[C@H](CO)NC(=O)COc1ccc(-c2cccc3c(=O)cc(N4CCOCC4)oc23)c2sc3ccccc3c12`, the Ratio is reported as 1.5 in the assay on HeLa [1] and 6.1 with HeLa [2]. It took 6 nM to reach half-maximal inhibition in assay [3] (IC50).

Regarding `CC(C)N1CCN(C(=O)COc2ccc(-c3cccc4c(=O)cc(N5CCOCC5)oc34)c3sc4ccccc4c23)CC1`, the Ratio with HeLa [1] is on record as 1.3; with HeLa [2], 3.1. Moreover, the midpoint of inhibition in assay [3], the IC50, lay at 16 nM.

Regarding `O=C(CNCCO)Nc1ccc(-c2cccc3c(=O)cc(N4CCOCC4)oc23)c2sc3ccccc3c12`, the Ratio in the assay with HeLa [1] was found to be 1.6; in the assay on HeLa [2], 6.2. This compound also gave a half-inhibitory concentration (IC50) in assay [3] of 8 nM.

For the compound `CCN(CC)CCC(=O)Nc1ccc(-c2cccc3c(=O)cc(N4CCOCC4)oc23)c2sc3ccccc3c12`, the Ratio in the assay with HeLa [1] stood at 1.8; with HeLa [2], 5.7. Moreover, the midpoint of inhibition in assay [3], the IC50, lay at 12 nM.

For the compound `O=C(CNCc1ccncc1)Nc1ccc(-c2cccc3c(=O)cc(N4CCOCC4)oc23)c2sc3ccccc3c12`, the Ratio in the assay on HeLa [1] was 1.4; with HeLa [2], 5.5. Moreover, the IC50 in assay [3] worked out at 8 nM.

For `CN(C)CCN(C)CC(=O)Nc1ccc(-c2cccc3c(=O)cc(N4CCOCC4)oc23)c2sc3ccccc3c12`, the Ratio worked out at 1.1 in the assay with HeLa [1] and 5.7 in the assay on HeLa [2]. In assay [3], this compound gave an IC50 of 57 nM.

For `CN1CCCC1CCNCC(=O)Nc1ccc(-c2cccc3c(=O)cc(N4CCOCC4)oc23)c2sc3ccccc3c12` (stereo not drawn), the Ratio in the assay on HeLa [1] is 1.1; with HeLa [2], 2.4. Inhibition in assay [3] was half-maximal at 43 nM (IC50).

`CCN(CC)CC(=O)Nc1ccc(-c2cccc3c(=O)cc(N4CCOCC4)oc23)c2sc3ccccc3c12`: the Ratio turned out to be 1.2 in the assay on HeLa [1] and 3.7 with HeLa [2]. In assay [3], this compound returned a concentration for half-maximal inhibition (IC50) of 84 nM.

With `C[C@@H]1CN(CCOc2ccc(-c3cccc4c(=O)cc(N5CCOCC5)oc34)c3sc4ccccc4c23)C[C@H](C)O1`, the values for the Ratio in the assay on HeLa [1] and in the assay with HeLa [2] were 1.1 and 3.2, respectively. This compound also returned an IC50 in assay [3] of 10 nM.

For the compound `O=C(CN1CCNCC1)Nc1ccc(-c2cccc3c(=O)cc(N4CCOCC4)oc23)c2sc3ccccc3c12`, the Ratio turned out to be 1.4 with HeLa [1] and 5 in the assay with HeLa [2]. In assay [3], this compound had an IC50 of 24 nM.

`O=C(CN1CCOCC1)Nc1ccc(-c2cccc3c(=O)cc(N4CCOCC4)oc23)c2sc3ccccc3c12`: the Ratio came to 3.9 with HeLa [1] and 12.8 with HeLa [2]. The same compound showed an IC50 in assay [3] of 11 nM.

For `CC(=O)N1CCN(CCC(=O)Nc2ccc(-c3cccc4c(=O)cc(N5CCOCC5)oc34)c3sc4ccccc4c23)CC1`, the results for the Ratio in the assay on HeLa [1] and in the assay with HeLa [2] were 0.9 and 1.4, respectively. The same compound returned an IC50 in assay [3] of 23 nM.

In the case of `CN1CCCN(C(=O)COc2ccc(-c3cccc4c(=O)cc(N5CCOCC5)oc34)c3sc4ccccc4c23)CC1`, the Ratio was found to be 1.1 in the assay with HeLa [1] and 2 with HeLa [2]. The IC50 in assay [3] was 44 nM.

Regarding `CN1CCCN(CCC(=O)Nc2ccc(-c3cccc4c(=O)cc(N5CCOCC5)oc34)c3sc4ccccc4c23)CC1`, the values for the Ratio in the assay on HeLa [1] and in the assay on HeLa [2] were 1.1 and 2.6, respectively. The same compound showed an IC50 in assay [3] of 41 nM.

In turn, `CCN(CC)CCOc1ccc(-c2cccc3c(=O)cc(N4CCOCC4)oc23)c2sc3ccccc3c12` displayed a concentration for half-maximal inhibition (IC50) in assay [3] of 22 nM.

On to `CCN1CCCC1CNCC(=O)Nc1ccc(-c2cccc3c(=O)cc(N4CCOCC4)oc23)c2sc3ccccc3c12` (stereo not drawn), for which the Ratio with HeLa [1] was found to be 1.2; with HeLa [2] it was 5.9. Besides, the midpoint of inhibition in assay [3], the IC50, lay at 30 nM.

With `O=C(CNCCN1CCCCC1)Nc1ccc(-c2cccc3c(=O)cc(N4CCOCC4)oc23)c2sc3ccccc3c12`, the Ratio with HeLa [1] is given as 1.3; in the assay with HeLa [2], 9.6. Also, in assay [3], the IC50 stood at 61 nM.

Consider `O=C(COc1ccc(-c2cccc3c(=O)cc(N4CCOCC4)oc23)c2sc3ccccc3c12)N1CCCCC1`, for which the Ratio with HeLa [1] was 1.4; with HeLa [2] it was 5.1. This compound also yielded an IC50 in assay [3] of 19 nM.

`NCCNCC(=O)Nc1ccc(-c2cccc3c(=O)cc(N4CCOCC4)oc23)c2sc3ccccc3c12`: the Ratio with HeLa [1] is 1.1; with HeLa [2], 1.5. In addition, the IC50 in assay [3] stood at 16 nM.

`CN(C)CCN(C)CCOc1ccc(-c2cccc3c(=O)cc(N4CCOCC4)oc23)c2sc3ccccc3c12` had an IC50 in assay [3] of 5 nM.
